Reference: article PMC6581564 (Biomacromolecules, 2019)

Assays:
MUC5AC = MUC5AC (Sus scrofa, UniProt A0A8W4FM62); experiment: Equilibrium dialysis; assay type: binding, pig; conditions: mucin 0.5% w/v; for Mucin binding rank within the NIH Clinical Collection (NCC) set (ΔG): in PBS, 41 NCC molecules, 200 nM
[1] = cited from earlier work
[2] = system: P. aeruginosa strain PAO1; experiment: Colistin MIC by modified broth microdilution assay; assay type: cell-based, Pseudomonas aeruginosa; conditions: in MHB, 37 °C, 24 hours, visual inspection
Method in brief: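 PAO1 grown overnight in Mueller-Hinton II broth (MHB) at 37 °C, then diluted into fresh MHB to about 3×10⁴ CFU/mL. Test compound stock in water was serially diluted 2-fold in MHB and mixed 1:10 with the inoculum (final 1 mg/mL to 0.4 μg/mL). Plates incubated 24 h at 37 °C. MIC taken as the lowest concentration with no visible growth.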

[3] = system: P. aeruginosa strain PAO1; experiment: Colistin efficacy; assay type: cell-based, Pseudomonas aeruginosa; conditions: colistin 8 or 16 μg/mL, 24 h

MUC5AC, sequence (A0A8W4FM62 1-4915): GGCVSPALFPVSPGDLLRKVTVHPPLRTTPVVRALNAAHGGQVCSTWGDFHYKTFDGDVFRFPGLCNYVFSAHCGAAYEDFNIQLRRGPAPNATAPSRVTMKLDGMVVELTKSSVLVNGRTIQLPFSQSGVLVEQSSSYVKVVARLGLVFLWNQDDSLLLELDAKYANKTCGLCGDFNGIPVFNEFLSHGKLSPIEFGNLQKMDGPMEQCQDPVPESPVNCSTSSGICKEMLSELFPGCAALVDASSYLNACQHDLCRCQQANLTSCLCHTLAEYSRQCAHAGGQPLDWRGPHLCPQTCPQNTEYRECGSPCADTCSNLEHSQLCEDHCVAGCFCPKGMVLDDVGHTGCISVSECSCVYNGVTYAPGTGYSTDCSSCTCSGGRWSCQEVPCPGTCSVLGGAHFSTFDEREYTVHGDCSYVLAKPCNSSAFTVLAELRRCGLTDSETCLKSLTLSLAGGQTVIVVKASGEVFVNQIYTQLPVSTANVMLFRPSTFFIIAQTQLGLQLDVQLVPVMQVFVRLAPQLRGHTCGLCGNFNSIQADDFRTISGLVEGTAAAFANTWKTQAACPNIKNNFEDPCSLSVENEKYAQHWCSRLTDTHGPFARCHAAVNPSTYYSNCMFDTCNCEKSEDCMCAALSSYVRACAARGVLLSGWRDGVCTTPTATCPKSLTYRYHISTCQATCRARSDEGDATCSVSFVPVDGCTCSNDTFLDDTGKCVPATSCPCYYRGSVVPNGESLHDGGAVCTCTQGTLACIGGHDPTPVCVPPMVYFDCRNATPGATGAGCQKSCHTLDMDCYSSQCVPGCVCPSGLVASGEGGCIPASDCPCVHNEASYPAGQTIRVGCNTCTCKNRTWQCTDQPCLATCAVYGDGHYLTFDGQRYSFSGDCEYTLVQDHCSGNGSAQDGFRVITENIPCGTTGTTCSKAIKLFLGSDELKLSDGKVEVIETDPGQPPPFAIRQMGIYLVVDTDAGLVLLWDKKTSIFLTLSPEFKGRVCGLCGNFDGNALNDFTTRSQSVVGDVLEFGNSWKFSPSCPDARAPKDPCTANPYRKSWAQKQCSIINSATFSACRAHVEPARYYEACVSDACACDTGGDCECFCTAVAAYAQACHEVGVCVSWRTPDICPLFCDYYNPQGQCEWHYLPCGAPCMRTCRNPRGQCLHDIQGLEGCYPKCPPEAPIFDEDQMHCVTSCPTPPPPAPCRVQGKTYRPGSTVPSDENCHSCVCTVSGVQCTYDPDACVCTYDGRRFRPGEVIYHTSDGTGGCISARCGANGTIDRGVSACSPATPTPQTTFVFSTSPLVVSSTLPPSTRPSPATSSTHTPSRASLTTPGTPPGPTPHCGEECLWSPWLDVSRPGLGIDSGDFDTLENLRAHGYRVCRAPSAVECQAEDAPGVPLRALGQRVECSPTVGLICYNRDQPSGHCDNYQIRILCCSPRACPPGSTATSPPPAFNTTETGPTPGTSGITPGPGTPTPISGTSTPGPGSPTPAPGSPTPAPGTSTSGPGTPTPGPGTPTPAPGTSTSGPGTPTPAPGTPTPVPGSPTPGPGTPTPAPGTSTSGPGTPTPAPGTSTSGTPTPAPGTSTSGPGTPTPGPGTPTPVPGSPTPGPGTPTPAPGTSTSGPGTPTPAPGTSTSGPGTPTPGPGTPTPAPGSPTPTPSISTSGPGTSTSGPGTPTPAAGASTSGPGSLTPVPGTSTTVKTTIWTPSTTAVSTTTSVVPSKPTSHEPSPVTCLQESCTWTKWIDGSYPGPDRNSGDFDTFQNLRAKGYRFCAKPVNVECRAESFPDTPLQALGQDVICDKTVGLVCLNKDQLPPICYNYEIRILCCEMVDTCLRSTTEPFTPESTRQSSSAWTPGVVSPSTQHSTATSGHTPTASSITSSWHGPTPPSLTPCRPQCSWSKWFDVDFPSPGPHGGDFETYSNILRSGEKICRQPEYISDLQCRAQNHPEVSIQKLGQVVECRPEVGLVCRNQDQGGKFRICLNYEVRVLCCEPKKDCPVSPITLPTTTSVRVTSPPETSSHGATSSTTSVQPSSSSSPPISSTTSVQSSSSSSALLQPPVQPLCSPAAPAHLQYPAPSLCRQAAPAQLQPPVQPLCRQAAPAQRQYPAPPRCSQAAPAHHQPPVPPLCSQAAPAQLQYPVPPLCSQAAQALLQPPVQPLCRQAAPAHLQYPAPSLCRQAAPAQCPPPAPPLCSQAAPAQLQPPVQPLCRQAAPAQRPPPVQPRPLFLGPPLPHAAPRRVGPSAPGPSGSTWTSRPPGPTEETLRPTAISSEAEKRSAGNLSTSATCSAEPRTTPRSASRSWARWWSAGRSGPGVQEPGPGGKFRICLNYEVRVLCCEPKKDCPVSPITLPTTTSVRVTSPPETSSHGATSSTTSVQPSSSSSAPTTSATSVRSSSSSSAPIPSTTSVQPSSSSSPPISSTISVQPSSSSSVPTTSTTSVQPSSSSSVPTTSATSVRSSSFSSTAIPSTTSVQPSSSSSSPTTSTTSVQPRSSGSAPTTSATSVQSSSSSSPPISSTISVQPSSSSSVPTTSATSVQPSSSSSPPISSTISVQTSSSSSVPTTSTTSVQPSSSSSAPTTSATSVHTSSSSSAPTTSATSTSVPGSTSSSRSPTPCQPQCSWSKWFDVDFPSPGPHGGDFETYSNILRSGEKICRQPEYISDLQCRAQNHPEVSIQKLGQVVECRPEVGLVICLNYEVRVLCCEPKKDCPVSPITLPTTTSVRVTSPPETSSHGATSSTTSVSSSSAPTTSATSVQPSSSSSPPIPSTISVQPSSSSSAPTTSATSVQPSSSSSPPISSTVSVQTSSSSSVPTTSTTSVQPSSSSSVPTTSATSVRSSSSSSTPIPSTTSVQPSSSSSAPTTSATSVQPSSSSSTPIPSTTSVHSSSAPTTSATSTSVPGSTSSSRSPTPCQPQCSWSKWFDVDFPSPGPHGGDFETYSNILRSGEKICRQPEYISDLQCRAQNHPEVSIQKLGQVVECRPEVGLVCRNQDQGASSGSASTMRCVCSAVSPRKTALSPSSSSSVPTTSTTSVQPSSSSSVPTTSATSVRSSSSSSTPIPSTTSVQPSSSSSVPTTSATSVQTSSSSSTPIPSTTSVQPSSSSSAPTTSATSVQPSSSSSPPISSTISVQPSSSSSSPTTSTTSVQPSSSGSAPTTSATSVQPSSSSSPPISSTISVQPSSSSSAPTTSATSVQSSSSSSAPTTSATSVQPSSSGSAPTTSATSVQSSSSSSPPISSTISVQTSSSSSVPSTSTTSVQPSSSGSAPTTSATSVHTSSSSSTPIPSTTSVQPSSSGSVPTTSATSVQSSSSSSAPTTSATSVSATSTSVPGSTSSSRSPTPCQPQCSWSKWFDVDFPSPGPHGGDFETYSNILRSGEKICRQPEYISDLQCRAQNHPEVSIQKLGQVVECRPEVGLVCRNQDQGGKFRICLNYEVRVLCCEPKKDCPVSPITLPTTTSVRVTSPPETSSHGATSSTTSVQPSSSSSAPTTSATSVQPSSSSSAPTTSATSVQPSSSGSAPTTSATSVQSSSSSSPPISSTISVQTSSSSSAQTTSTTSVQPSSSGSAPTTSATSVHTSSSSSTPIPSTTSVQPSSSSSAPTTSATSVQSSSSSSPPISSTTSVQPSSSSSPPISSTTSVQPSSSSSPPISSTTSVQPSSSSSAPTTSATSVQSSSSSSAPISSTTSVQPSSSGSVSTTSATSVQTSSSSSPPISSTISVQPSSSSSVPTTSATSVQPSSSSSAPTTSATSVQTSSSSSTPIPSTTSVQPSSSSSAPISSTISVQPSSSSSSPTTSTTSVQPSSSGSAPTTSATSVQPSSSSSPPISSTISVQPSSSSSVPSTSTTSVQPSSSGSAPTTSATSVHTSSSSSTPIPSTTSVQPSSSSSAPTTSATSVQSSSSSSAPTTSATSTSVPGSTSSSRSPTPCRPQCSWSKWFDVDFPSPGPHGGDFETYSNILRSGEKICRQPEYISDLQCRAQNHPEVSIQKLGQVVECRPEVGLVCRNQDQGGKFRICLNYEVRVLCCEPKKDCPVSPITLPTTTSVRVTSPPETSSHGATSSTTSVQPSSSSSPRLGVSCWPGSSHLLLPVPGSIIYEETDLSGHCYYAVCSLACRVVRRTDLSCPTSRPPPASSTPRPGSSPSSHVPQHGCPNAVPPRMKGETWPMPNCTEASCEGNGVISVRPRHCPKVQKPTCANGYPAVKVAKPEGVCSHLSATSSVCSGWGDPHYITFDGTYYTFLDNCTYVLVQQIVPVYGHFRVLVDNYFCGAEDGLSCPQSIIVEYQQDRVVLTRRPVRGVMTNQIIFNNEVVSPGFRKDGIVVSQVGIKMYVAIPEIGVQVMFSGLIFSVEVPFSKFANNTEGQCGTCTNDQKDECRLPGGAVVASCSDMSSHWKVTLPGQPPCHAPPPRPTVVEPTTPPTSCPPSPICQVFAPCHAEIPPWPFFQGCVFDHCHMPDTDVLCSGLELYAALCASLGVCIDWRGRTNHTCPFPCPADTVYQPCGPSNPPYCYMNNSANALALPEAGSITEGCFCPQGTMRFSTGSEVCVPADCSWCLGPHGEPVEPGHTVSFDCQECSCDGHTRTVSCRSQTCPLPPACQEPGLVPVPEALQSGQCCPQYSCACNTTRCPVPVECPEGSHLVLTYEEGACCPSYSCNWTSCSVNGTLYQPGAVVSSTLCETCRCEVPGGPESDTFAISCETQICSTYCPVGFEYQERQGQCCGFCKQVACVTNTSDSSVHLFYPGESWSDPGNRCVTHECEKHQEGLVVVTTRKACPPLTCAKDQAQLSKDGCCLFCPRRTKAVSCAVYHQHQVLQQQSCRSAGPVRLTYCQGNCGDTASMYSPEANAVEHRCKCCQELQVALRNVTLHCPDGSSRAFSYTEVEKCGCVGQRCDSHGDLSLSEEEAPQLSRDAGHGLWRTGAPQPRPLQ

| Compound | Mucin binding rank within the NIH Clinical Collection (NCC) set (ΔG) (MUC5AC) | Molecular charge [1] | further results |
| --- | --- | --- | --- |
| NC[C@H]1O[C@H](O[C@H]2[C@H](O)[C@@H](O[C@H]3O[C@H](CO)[C@@H](O)[C@H](N)[C@H]3O)[C@H](N)C[C@@H]2N)[C@H](N)C[C@@H]1O [tobramycin] | – | +5 | – |
| colistin | – | +5 | MIC [2]: 8 µg/mL; Binding to mucin (ΔG; negative ΔG implies binding) (MUC5AC; colistin 10 μM, 4 h, 37 °C): bound to mucin; Effect of methylcellulose on colistin activity (surviving PAO1 cells, CFU) ([3]; MC 0.5% w/v in MHB): negligible effect; Effect of mucin on colistin activity (surviving PAO1 cells, CFU) ([3]; mucin 0.5% w/v in MHB): inhibited the effect of colistin to a substantial degree |

Continued, in another order:

| Mucin binding rank within the NIH Clinical Collection (NCC) set (ΔG) (MUC5AC) | Compound | Molecular charge [1] | further results |
| --- | --- | --- | --- |
| four strongest mucin binders | Nc1nc(Cl)nc2c1ncn2[C@H]1C[C@H](O)[C@@H](CO)O1 [cladribine] | – | – |
| four strongest mucin binders | O=c1c(-c2ccccc2)c1-c1ccccc1 [diphencyprone] | – | – |
| four strongest mucin binders | COc1cccc2c1C(=O)c1c(O)c3c(c(O)c1C2=O)C[C@@](O)(C(=O)CO)C[C@@H]3O[C@H]1C[C@H](N)[C@H](O)[C@H](C)O1 [doxorubicin] | – | – |
| four strongest mucin binders | CNCCCC12CCC(c3ccccc31)c1ccccc12 [maprotiline] | – | – |
